Source: PubChem BioAssay (Johns Hopkins Ion Channel Center)
Only some compounds are listed: those with a hit (about 2.3% of all), similar ones and a draw of the others.
TRPC4 act – opens the mouse TRPC4 cation channel | Q9QUQ5 | HEK293 TRPC4beta/mu-opioid, Fluo4 calcium fluorescence; stronger effect = higher value | B-score at 10 µM | 310,000 compounds, 0.49% hits;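 active = B-score above 5 SD of library B-scores, and initial fluorescence ratio not above library mean plus 5 SD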;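 note: positive B-score marks a calcium rise read as TRPC4 activation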
Target sequence (Q9QUQ5 whole entry, looked up): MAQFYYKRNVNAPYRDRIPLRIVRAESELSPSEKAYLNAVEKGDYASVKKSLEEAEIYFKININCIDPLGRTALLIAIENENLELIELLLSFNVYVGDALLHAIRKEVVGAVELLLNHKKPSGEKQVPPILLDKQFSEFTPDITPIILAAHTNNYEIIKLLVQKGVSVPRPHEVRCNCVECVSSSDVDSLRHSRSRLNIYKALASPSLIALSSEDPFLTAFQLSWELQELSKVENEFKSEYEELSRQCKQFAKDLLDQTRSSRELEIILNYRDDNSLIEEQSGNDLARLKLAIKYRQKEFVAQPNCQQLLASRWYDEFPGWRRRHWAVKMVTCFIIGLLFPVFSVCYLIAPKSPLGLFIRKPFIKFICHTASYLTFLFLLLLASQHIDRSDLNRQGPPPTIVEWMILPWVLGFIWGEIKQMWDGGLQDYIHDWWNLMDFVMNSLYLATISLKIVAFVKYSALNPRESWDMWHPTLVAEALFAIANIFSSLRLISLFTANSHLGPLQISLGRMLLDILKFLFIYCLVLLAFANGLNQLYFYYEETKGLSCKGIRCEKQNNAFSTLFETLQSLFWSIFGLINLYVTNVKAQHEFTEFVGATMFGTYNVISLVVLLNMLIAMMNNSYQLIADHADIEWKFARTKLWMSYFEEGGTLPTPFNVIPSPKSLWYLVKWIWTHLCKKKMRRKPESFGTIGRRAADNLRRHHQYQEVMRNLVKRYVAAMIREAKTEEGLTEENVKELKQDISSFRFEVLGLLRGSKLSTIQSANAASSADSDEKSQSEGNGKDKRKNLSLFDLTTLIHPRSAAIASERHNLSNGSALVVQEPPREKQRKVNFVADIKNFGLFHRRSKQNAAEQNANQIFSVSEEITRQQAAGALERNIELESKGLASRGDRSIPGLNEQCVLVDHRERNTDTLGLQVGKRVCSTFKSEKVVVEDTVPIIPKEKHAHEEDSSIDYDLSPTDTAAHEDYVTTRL
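Material: HEK293 stable line with TRPC4beta plus mu-opioid receptor; technique: Fluo4 calcium-sensitive dye fluorescence, kinetic, 1 Hz baseline; timing: Fluo4 dye loading 45 min at room temperature, 110 s recording; controls: assay buffer as low control, maximal DAMGO as high control; read-out: integrated baseline-normalised fluorescence ratio, converted to per-well B score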
TRPC4 block – TRPC4 (mouse) channel inhibition | 300,000 compounds, 0.39% hits | Q9QUQ5 | HEK293 TRPC4beta/mu-opioid, DAMGO-evoked Fluo4 calcium flux; stronger effect = lower value | B-score at 10 µM;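 active = B-score over 3 SD under the library average, no early fluorescence shift, positive overall ratio signal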
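Material: HEK293 cells with stable TRPC4beta plus mu-opioid receptor expression / Probe or stimulus: DAMGO in two steps, submaximal then maximal / Compound: single concentration per test compound / Technique: kinetic Fluo4 fluorescence imaging of calcium influx / Read-out: per-well B score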
TRPC6 inhibitor – blocks the mouse TRPC6 cation channel | Q61143 | HEK293-TRPC6, membrane potential dye, ACh-evoked depolarization; stronger effect = lower value | B-score at 10 µM | 310,000 compounds, 1.1% hits | AID 2553;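 active = B-score under library mean minus 3 SD, initial fluorescence not abnormally high, positive integrated signal ratio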;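 note: B-score derived from integrated fluorescence ratio over the kinetic read; more negative B-score means stronger inhibition of depolarization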
TRPC6 activator – activators of mouse TRPC6 channel. 310,000 compounds, 0.13% hits. Q61143. HEK293-TRPC6 membrane potential dye fluorescence; stronger effect = higher value. B-score at 10 µM. AID 2550;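 active = B-score of the integrated fluorescence ratio above library mean plus 3 SD, and starting fluorescence ratio within library mean plus 5 SD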;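 note: higher score means more depolarization so channel activation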
TRPC4 PAM – allosteric potentiators of mouse TRPC4 channel | Q9QUQ5 | HEK293 TRPC4beta/mu-opioid, DAMGO EC20, Fluo-4 Ca2+ flux; stronger effect = higher value | B-score at 10 µM | 310,000 compounds, 0.42% hits | AID 2227;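 active = B-score of calcium response area above 5 SD of library B-scores, with initial fluorescence ratio within 5 SD of library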;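 note: B-score of integrated fluorescence ratio over time as area under calcium response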
TRPC4 spec 2 – second check of whether TRPC6 inhibitors also affect mouse TRPC4. AID 2776. HEK293 TRPC4/MOR, membrane potential dye fluorescence; channel activated by saturating DAMGO dose. 920 compounds, 42% hits. shares compounds with TRPC6 inhibitor. inhibition, % at 10 µM;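 active = compounds whose fluorescence signal differed from control wells by over 3 SD, either direction, in both duplicate plates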
TRPC4 spec – tests whether TRPC6 inhibitors also affect mouse TRPC4; shares compounds with TRPC6 inhibitor; HEK293 TRPC4/mu-opioid, membrane potential fluorescence; activity change, negative = inhibition, % at 10 µM; 920 compounds, 61% hits; AID 2777;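 active = rise or fall in signal beyond 3 SD of buffer-only wells in both replicate plates, either sign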;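 note: integrated kinetic ratio of fluorescence range over baseline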
HEK293 MPD ctr 2-1 – second counter-screen for TRPC6 inhibitors: parental HEK293 cells; shares compounds with TRPC6 inhibitor; parental HEK293 membrane potential dye fluorescence; maximal acetylcholine challenge after compound addition; signal change vs control, % at 10 µM; 920 compounds, 31% hits;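 active = membrane potential signal moving either way by over 3 SD of the maximum-effect control, in both duplicate plates, meaning non-specific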
HEK293 MPD ctr-1 – checks TRPC6 inhibitor effects in parental HEK293 cells; shares compounds with TRPC6 inhibitor; parental HEK293 membrane potential dye fluorescence; membrane potential signal change, % at 10 µM; 920 compounds, 60% hits; AID 2780;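 active = membrane potential signal shifting up or down by more than 3 SD of buffer-only wells, on both duplicate plates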
HEK293 MPD ctr-2 – parental HEK293 nonspecific activity of TRPC6 modulators; membrane potential signal change, % at 10 µM; 2,400 compounds, 51% hits; shares compounds with TRPC6 inhibitor; membrane potential dye fluorescence;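 active = membrane potential signal moves up or down beyond 5 SD from buffer-only wells, on both duplicate plates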
HEK293 MPD ctr 2-2 – second check of TRPC6 modulator effects in parental HEK293 cells; shares compounds with TRPC6 inhibitor; membrane potential dye fluorescence; after compound, maximal acetylcholine stimulation; inhibition, % at 10 µM; 2,400 compounds, 14% hits; AID 488926;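 active = membrane potential signal drops by more than 5 SD from the mean control signal, in both duplicate plates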;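 note: plate controls were acetylcholine ECmax control wells for no effect and buffer only wells for full effect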
TRPC4 ctr mod – selectivity of TRPC6 modulators against mouse TRPC4 | shares compounds with TRPC6 inhibitor | HEK293 TRPC4/mu-opioid, membrane potential fluorescence | percent change from control (negative = decrease, positive = increase), % at 10 µM | 2,400 compounds, 69% hits | AID 488927;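 active = membrane potential signal moved up or down beyond 5 SD of buffer control wells, in both duplicate plates, actives on both sides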;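 note: plate controls were assay buffer wells for no effect and DAMGO maximal-effect wells for full effect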
TRPC4/MOR inh 2 – mouse TRPC4 off-target activity of TRPC6 modulators, second screen. shares compounds with TRPC6 inhibitor. HEK293 TRPC4/mu-opioid, membrane potential dye fluorescence; stimulated with maximal-effect DAMGO. inhibition, % at 10 µM. 2,400 compounds, 55% hits. AID 488928;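 active = drop in membrane potential signal beyond 5 SD of the control wells in both duplicate plates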;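 note: TRPC4 counter screen for TRPC6 hits run under conditions tuned for TRPC6 not TRPC4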
TRPC6 inh conf – confirmation of mouse TRPC6 inhibitors; shares compounds with TRPC6 inhibitor; HEK293-TRPC6, membrane potential dye, ACh-evoked depolarization; AID 488960; 3,300 compounds, 43% hits; inhibition, % at 10 µM;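 active = fluorescence ratio falls more than 5 SD below the full-stimulation control mean, in both duplicate runs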;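 note: integrated fluorescence ratio of peak minus minimum over baseline after agonist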
TRPC6 act confirm – mouse TRPC6 activator confirmation. shares compounds with TRPC6 inhibitor. HEK293-TRPC6 membrane potential dye fluorescence, FDSS. activation, % at 10 µM. 2,800 compounds, 11% hits. AID 488961;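 active = ratio signal rise beyond 5 SD above unstimulated control wells' mean, seen in both duplicate runs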;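 note: plate controls were buffer EC0 wells for no effect and acetylcholine ECmax response for full effect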
* marks the source's active call; other numbers are inactive results; i = inactive; / = not tested or not shown; + = active, no number.

SMILES | TRPC4 act | TRPC4 block | TRPC6 inhibitor | TRPC6 activator | TRPC4 PAM | HEK293 MPD ctr-2 | HEK293 MPD ctr 2-2 | TRPC4 ctr mod | TRPC4/MOR inh 2 | TRPC6 inh conf | TRPC6 act confirm | others
O=CN1CCN(C(C(=O)NC2CCCCC2)c2ccc(Cl)cc2)CC1 (stereo not given) | i | i | i | i | i | / | / | / | / | / | /
CCOC(=O)c1c(NC(=O)c2cccc([N+](=O)[O-])c2C(=O)O)sc2c1CCCC2 | i | i | i | 37* | i | 210%* | i | 37%* | i | i | 102%*
CCCCOC(=O)c1ccc(NC(=O)COC(=O)C2CSC3(C)CCC(=O)N23)cc1 (stereo not given) | i | i | -5.7* | i | i | i | i | i | i | 75%* | /
C/C(=N\N(c1ccccc1)c1ccccc1)c1ccc(O)cc1 | i | i | i | i | i | / | / | / | / | / | /
CCOc1cc(/C=C/C(=O)c2ccc(OC)c(CN3CCOCC3)c2)cc(Br)c1O | i | i | i | 20* | i | 184%* | i | 26%* | i | i | 42%*
CCOC(=O)c1cnc2c(CC)cccc2c1NCCN1CCOCC1 | i | i | i | i | i | / | / | / | / | / | /
O=C(Nc1ccc(F)cc1)c1ccccc1Oc1ccc(C(F)(F)F)cc1[N+](=O)[O-] | i | i | -5.3* | i | i | i | i | i | 35%* | i | i
Cc1ccc(CNC(=O)CSc2nc(=O)n3cccc(C)c3n2)cc1 | i | i | i | i | i | / | / | / | / | / | /
Cc1ccccc1C(OCCN(C(C)C)C(C)C)c1ccccc1 (stereo not given) | i | i | -5* | i | i | 209%* | 88%* | 44%* | 44%* | 80%* | /
CCOC(=O)N1CCN(C(=S)NC(=O)C23CC4CC(CC(C4)C2)C3)CC1 | i | i | -5* | i | i | i | i | i | i | i | i
COc1cc(C(=O)Nc2ccc3c(c2)N(C(=O)CCN(C)C)c2ccccc2CC3)cc(OC)c1OC | i | i | -8.8* | i | i | i | i | i | i | 58%* | i
CCCNC(=O)[C@H]1N2C(=O)c3c(ccc(OC)c3OC)C2SC1(C)C (stereo not given in full) | i | i | i | i | i | / | / | / | / | / | /
CCCn1c2ccc(F)cc2c2nnc(NN)nc21 | i | i | i | i | 11* | / | / | / | / | / | /
Brc1cc(Cc2nnc(-c3ccccc3)o2)c(Br)s1 | i | i | i | i | i | / | / | / | / | / | /
COc1cc(OC)c2nc(C)c3c(c2c1)N(c1ccc(O)cc1)CC3 | i | i | -7.2* | i | i | -174%* | 101%* | -18%* | 42%* | i | i
CCN(CC)c1ccc(N=C2C(=O)Nc3ccccc32)cc1 | i | i | -7.5* | i | i | -261%* | i | -40%* | 89%* | 76%* | i
CN(CCc1ccccn1)C(=O)Nc1ccc(Cl)cc1 | i | i | i | i | i | / | / | / | / | / | /
CCOC(=O)CNC(=O)c1ccc(SCC)cc1 | i | i | i | i | i | / | / | / | / | / | /
Cc1c(Cl)cccc1Nc1nc(NCCO)c2ccccc2n1 | i | i | -6.9* | i | i | / | / | / | / | i | i | TRPC4 spec 2=51%*;TRPC4 spec=i;HEK293 MPD ctr 2-1=i;HEK293 MPD ctr-1=i
COc1ccc(/C=C2/C(=N)N3N=C(CC(=O)N4CCCC4)SC3=NC2=O)cc1 | i | i | i | 12* | i | 163%* | i | 24%* | i | i | 84%*
CCCCNC(=O)CCn1nc(-c2ccccc2)c2ccccc2c1=O | i | i | -7.9* | i | i | / | / | / | / | i | / | TRPC4 spec 2=i;TRPC4 spec=7.5%*;HEK293 MPD ctr 2-1=i;HEK293 MPD ctr-1=5.7%*
CC1CC(C)CN(C(=S)Nc2ccc(SC(F)F)cc2)C1 (stereo not given) | i | i | i | i | i | / | / | / | / | / | /
CCCCc1nnc(NC(=O)c2ccc3c(=O)n4c(nc3c2)CCC4)s1 | i | i | -7.4* | i | i | / | / | / | / | i | i | TRPC4 spec 2=i;TRPC4 spec=-15%*;HEK293 MPD ctr 2-1=i;HEK293 MPD ctr-1=-130%*
CCOC(=O)C(CCCCOc1cccc(CC)c1)C(=O)OCC | i | i | i | i | i | / | / | / | / | / | /
NS(=O)(=O)c1ccc(CCNC(=O)COC(=O)CCSc2ccc(Cl)cc2)cc1 | i | i | i | i | i | / | / | / | / | / | /
CC1CCCCN1CC(=O)Nc1ccc(N2CCCCCC2)cc1 (stereo not given) | i | i | -5.4* | i | i | i | i | -12%* | 32%* | 40%* | i
N=c1c(C(=O)NCC2CCCO2)cc2c(=O)n3ccccc3nc2n1Cc1cccnc1 (stereo not given) | i | i | -7.5* | i | i | i | 84%* | -100%* | 33%* | 50%* | i
O=C(NCCCN1CCOCC1)C(=O)N/N=C/c1ccc(F)cc1 | i | i | i | i | i | / | / | / | / | / | /
Nc1nonc1-n1nnc(C(=O)N/N=C/c2ccncc2)c1-c1ccccc1 | i | i | i | i | i | / | / | / | / | / | /
